Assay results: ChEMBL document CHEMBL1134458, “Synthesis and structure-activity relationships of cetiedil analogues as blockers of the Ca(2+)-activated K+ permeability of erythrocytes” (J Med Chem, 2001)

What was measured:
Oryctolagus cuniculus [1] = species: Oryctolagus cuniculus; experiment: Inhibition of K+ loss from rabbit blood cells treated with [Ca2+] ionophore A-23187.; format: functional
Summary of the method: (§1)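 Rabbit red cells were stored at 4 °C for up to 4 days, then suspended at ~1% hematocrit in low-K⁺ saline (0.1 mM KCl, 1 mM CaCl₂, inosine, Tris, pH 7.4) at 37 °C. They were preincubated 40–60 min with compound from DMSO stock (120 min for one; 3 min for highly lipophilic ones). A23187 2 μM was added, and K⁺ loss was read by K⁺ electrode over 3 min. Total K⁺ came from digitonin lysis, and loss was expressed as % of control.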

[2] = (§2) Partition coefficient (logP); format: physicochemical; conditions: octanol/water
Summary of the method: (§3)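 Calculated, not measured, for the free base by summing Mannhold/Rekker revised hydrophobic fragmental constants.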

[3] = as §2; format: physicochemical; conditions: octanol/water; summary of the method: as §3; remark: listed apart in the source
Oryctolagus cuniculus [4] = species: Oryctolagus cuniculus; experiment: Concentration required to cause 50% inhibition of K+ loss from rabbit blood cells treated with [Ca2+] ionophore A-23187; format: functional
Summary of the method: as §1, with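 “control. Assays were run ≥3 times, and IC50 was fitted by Hill equation (common nH, 100% maximum).” for “control.”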

SMILES: COc1ccc(CC2(C(=O)OCCN3CCCCCC3)c3ccccc3-c3ccccc32)cc1
- IC50 (Oryctolagus cuniculus [1]): 2.8 µM
- logP [2]: 7.09
- logP ([2]; read-out: logP): 7.75

SMILES: O=C(OCCN1CCCCCC1)C(c1ccsc1)C1CCCCC1 (stereo unspecified)
- IC50 (Oryctolagus cuniculus [1]): 25 µM
- logP [2]: 5.98
- logP ([2]; read-out: logP): 6.59

SMILES: O=C(OCCN1CCCCCC1)C12C[C@H]3C[C@@H](C1)C[C@@H](C2)C3
- IC50 (Oryctolagus cuniculus [1]): 178 µM
- logP [2]: 4.38
- logP ([2]; read-out: logP): 5.6

SMILES: O=C(OCCN1CCCCCC1)c1cccc2ccccc12
- IC50 (Oryctolagus cuniculus [1]): 222 µM
- logP [2]: 5.18
- logP ([2]; read-out: logP): 5.16

SMILES: O=C(OCCCN1CCCCCC1)C(c1ccccc1)(c1ccccc1)c1ccccc1
- logP [3]: 6.4
- IC50 (Oryctolagus cuniculus [4]): 9.2 µM
- logP ([2]; read-out: logP): 7.65

SMILES: O=C(OCCN1CCCCCC1)c1ccc2ccccc2c1
- IC50 (Oryctolagus cuniculus [1]): 285 µM
- logP [2]: 5.18
- logP ([2]; read-out: logP): 5.16

SMILES: O=C(OCCN1CCCCCC1)C1(Cc2ccccc2)c2ccccc2-c2ccccc21
- IC50 (Oryctolagus cuniculus [1]): 4 µM
- logP [2]: 7.18
- logP ([2]; read-out: logP): 7.68

SMILES: C(#CCC1(Cc2ccccc2)c2ccccc2-c2ccccc21)CN1CCCCCC1
- logP [3]: 7.9
- IC50 (Oryctolagus cuniculus [4]): 1.5 µM
- logP [2]: 9.1

SMILES: O=C(CC1CCCCC1)OCCN1CCCCCC1
- IC50 (Oryctolagus cuniculus [1]): 290 µM
- logP [2]: 4.93
- logP ([2]; read-out: logP): 5.18

SMILES: O=C(CC(c1ccccc1)(c1ccccc1)c1ccccc1)OCCN1CCCCCC1
- logP [3]: 7.11
- IC50 (Oryctolagus cuniculus [4]): 9.3 µM
- logP ([2]; read-out: logP): 7.65

SMILES: O=C(OCCN1CCCCCC1)C1(Cc2ccc(F)cc2)c2ccccc2-c2ccccc21
- logP [2]: 7.32
- logP ([2]; read-out: logP): 7.92

SMILES: O=C(Cc1ccsc1)OCCN1CCCCCC1
- IC50 (Oryctolagus cuniculus [1]): 142 µM
- logP [2]: 3.55
- logP ([2]; read-out: logP): 3.45

SMILES: O=C(OCCN1CCCCCC1)C1(Cc2ccc([N+](=O)[O-])cc2)c2ccccc2-c2ccccc21
- IC50 (Oryctolagus cuniculus [1]): 4.6 µM
- logP [2]: 6.92
- logP ([2]; read-out: logP): 7.44

SMILES: c1ccc(C(CCOCCN2CCCCCC2)(c2ccccc2)c2ccccc2)cc1
- logP [3]: 7.35
- IC50 (Oryctolagus cuniculus [4]): 5.5 µM
- logP ([2]; read-out: logP): 7.83

SMILES: O=C(OCCN1CCCCCC1)C(c1ccccc1)(c1ccccc1)c1ccccc1
- logP [3]: 6.69
- IC50 (Oryctolagus cuniculus [4]): 8.2 µM
- logP ([2]; read-out: logP): 7.14

SMILES: O=C(NCCN1CCCCCC1)C(c1ccsc1)C1CCCCC1 (stereo unspecified)
- IC50 (Oryctolagus cuniculus [1]): 75 µM
- logP [2]: 5.11
- logP ([2]; read-out: logP): 5.15

SMILES: O=C(OCCN1CCCCCC1)C(C1CCCCC1)C1CCCCC1
- IC50 (Oryctolagus cuniculus [1]): 14 µM
- logP [2]: 6.86
- logP ([2]; read-out: logP): 8.33

SMILES: O=C(CC(c1ccccc1)c1ccccc1)OCCN1CCCCCC1
- IC50 (Oryctolagus cuniculus [1]): 43 µM
- logP [2]: 5.67
- logP ([2]; read-out: logP): 5.96

SMILES: O=C(OCCN1CCCCCC1)C1c2ccccc2-c2ccccc21
- IC50 (Oryctolagus cuniculus [1]): 42 µM
- logP [2]: 5.24
- logP ([2]; read-out: logP): 5.47

SMILES: O=C(OCCN1CCCCCC1)c1c2ccccc2cc2ccccc12
- logP [3]: 6.36
- IC50 (Oryctolagus cuniculus [4]): 28 µM
- logP ([2]; read-out: logP): 6.45

SMILES: O=C(OCCN1CCCCCC1)C(c1ccccc1)c1ccccc1
- IC50 (Oryctolagus cuniculus [1]): 164 µM
- logP [2]: 5.25
- logP ([2]; read-out: logP): 5.44

SMILES: O=C(OCCN1CCCCCC1)C(c1ccccc1)C1CCCCC1 (stereo unspecified)
- IC50 (Oryctolagus cuniculus [1]): 18 µM
- logP [2]: 5.93
- logP ([2]; read-out: logP): 6.88

SMILES: O=C(OCCN1CCCCCC1)C1(Cc2ccc(Cl)cc2)c2ccccc2-c2ccccc21
- IC50 (Oryctolagus cuniculus [1]): 2.9 µM
- logP [2]: 7.89
- logP ([2]; read-out: logP): 8.41

SMILES: O=C(OCCN1CCCCCC1)C(c1ccccc1)c1ccsc1 (stereo unspecified)
- IC50 (Oryctolagus cuniculus [1]): 47 µM
- logP [2]: 4.9
- logP ([2]; read-out: logP): 5.15
